Experimental data as given in PubChem BioAssay AID652205 (Vanderbilt Specialized Chemistry Center, 2013).
Calls of active or inactive are those of the source. The rule behind the calls is not given here.

Molecular target: Metabotropic glutamate receptor 6 (Homo sapiens) (UniProt O15303)
Assay: glutamate potency shift at mGlu6 – cell-based, HEK293A, Galpha15, calcium mobilization, selectivity assay for mGlu5 silent allosteric modulator project (AID 652205)
Details: HEK293A hmGlu6+Galpha15, Fluo4 calcium mobilization, glutamate CRC; at 10 µM
Method in brief: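 System: HEK293 cells co-expressing human mGlu6 receptor and Galpha15; incubation: dye loading 60 min, 37 °C, compound at 20 s; detection: Fluo-4 calcium mobilization fluorescence; compound dosing: single test compound dose of 10 µM, 1% DMSO; medium: HBSS with 2.5 mM probenecid and 20 mM HEPES, pH 7.4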

Chain of Metabotropic glutamate receptor 6 (Homo sapiens) (O15303 whole entry, looked up): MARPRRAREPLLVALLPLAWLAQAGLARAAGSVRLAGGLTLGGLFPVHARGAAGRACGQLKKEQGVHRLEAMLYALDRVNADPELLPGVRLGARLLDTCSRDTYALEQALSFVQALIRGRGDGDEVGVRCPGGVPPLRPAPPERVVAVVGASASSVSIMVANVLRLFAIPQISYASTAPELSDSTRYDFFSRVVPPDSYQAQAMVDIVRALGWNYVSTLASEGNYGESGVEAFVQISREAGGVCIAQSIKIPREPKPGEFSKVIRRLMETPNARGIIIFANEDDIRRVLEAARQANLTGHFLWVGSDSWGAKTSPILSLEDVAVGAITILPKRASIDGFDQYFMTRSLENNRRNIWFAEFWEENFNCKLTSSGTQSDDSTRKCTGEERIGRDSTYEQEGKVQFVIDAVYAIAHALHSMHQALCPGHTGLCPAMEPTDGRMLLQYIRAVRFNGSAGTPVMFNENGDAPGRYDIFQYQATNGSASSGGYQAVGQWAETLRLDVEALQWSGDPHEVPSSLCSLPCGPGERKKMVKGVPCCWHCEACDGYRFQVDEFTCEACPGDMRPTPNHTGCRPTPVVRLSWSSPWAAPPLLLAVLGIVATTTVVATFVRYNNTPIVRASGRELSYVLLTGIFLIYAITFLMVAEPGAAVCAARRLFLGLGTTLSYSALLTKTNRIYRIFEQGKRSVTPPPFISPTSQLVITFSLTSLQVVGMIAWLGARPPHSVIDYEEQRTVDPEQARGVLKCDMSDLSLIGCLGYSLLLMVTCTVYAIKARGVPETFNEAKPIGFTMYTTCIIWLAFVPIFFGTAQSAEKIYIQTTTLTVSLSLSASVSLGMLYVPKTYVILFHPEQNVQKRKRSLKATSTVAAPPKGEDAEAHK

O=C(c1ccc(C#Cc2cccc(F)c2)cn1)N1CC2CC2C1 (stereo unspecified)
glutamate EC50 fold shift: 0.859 (inactive)
